From ChEMBL document CHEMBL1641520, “Design, synthesis, and biological evaluation of novel water-soluble N-mustards as potential anticancer agents” (Bioorg Med Chem, 2011)
pIC50: −log10 of the molar value. The source made the active and inactive calls. The calls are words filed in the database; no cut-off is given here.

Legend:
[1] = test system: CCRF-CEM; assay: Selectivity ratio of IC50 for taxol-resistant human CCRF-CEM cells to IC50 for human CCRF-CEM cells; type: functional
[2] = test system: CCRF-CEM; assay: Cytotoxicity against vinblastine-resistant human CCRF-CEM cells after 72 hrs by XTT assay; type: functional, cell-based
How it was run: (§1)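 CCRF-CEM leukemia cells and their taxol- or vinblastine-resistant sublines given compound for 72 h. XTT read-out: after phenazine methosulfate–XTT, 6 h at 37 °C, absorbance at 450 and 630 nm. IC50 from median-effect analysis of dose-effect data at six or seven concentrations.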

[3] = Cytotoxicity against human CL1-0 cells after 72 hrs by alamar blue assay; type: functional, cell-based; settings: CL1-0, 72 h
How it was run: (§2)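 H1299, PC3, CL1-0, CL1-5 and MCF-7 cells exposed to compound for 72 h. Alamar blue added, then 6 h at 37 °C; absorbance at 570 and 600 nm. IC50 from median-effect analysis of dose-effect data at six or seven concentrations.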

[4] = test system: HCT-116; assay: Cytotoxicity against human HCT116 cells after 72 hrs by SRB assay; type: functional, cell-based; settings: HCT-116, 72 h
How it was run: (§3)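 MX-1 breast and HCT-116 colon carcinoma cells exposed to compound for 72 h; growth measured by sulforhodamine B assay. IC50 from median-effect analysis of dose-effect data at six or seven concentrations.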

[5] = Cytotoxicity against human CL1-5 cells after 72 hrs by alamar blue assay; type: functional, cell-based; settings: CL1-5, 72 h; how it was run: as §2
[6] = test system: CCRF-CEM; assay: Selectivity ratio of IC50 for vinblastine-resistant human CCRF-CEM cells to IC50 for human CCRF-CEM cells; type: functional
[7] = test system: PC-3; assay: Cytotoxicity against human PC3 cells after 72 hrs by alamar blue assay; type: functional, cell-based; settings: PC-3, 72 h; how it was run: as §2
[8] = test system: CCRF-CEM; assay: Cytotoxicity against human CCRF-CEM cells after 72 hrs by XTT assay; type: functional, cell-based; how it was run: as §1
[9] = test system: CCRF-CEM; assay: Cytotoxicity against taxol-resistant human CCRF-CEM cells after 72 hrs by XTT assay; type: functional, cell-based; how it was run: as §1
[10] = test system: MCF7; assay: Cytotoxicity against human MCF7 cells after 72 hrs by alamar blue assay; type: functional, cell-based; settings: MCF7, 72 h; how it was run: as §2
[11] = test system: MX1; assay: Cytotoxicity against human MX1 cells after 72 hrs by SRB assay; type: functional, cell-based; settings: MX1, 72 h; how it was run: as §3
[12] = Cytotoxicity against human H1299 cells after 72 hrs by alamar blue assay; type: functional, cell-based; settings: NCI-H1299, 72 h; how it was run: as §2
[13] = test system: Nucleic Acid; assay: Binding affinity to Escherichia coli plasmid EGFP-N1 DNA at 1 to 10 uM after 22 hrs by alkaline agarose gel shift assay; type: nucleic-acid assay
How it was run: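 Purified pEGFP-N1 plasmid DNA (1500 ng) incubated with compound (1–20 µM) in 3 mM NaCl/1 mM sodium phosphate pH 7.4/1 mM EDTA for 2 h at 37 °C. Linearized with BamHI, ethanol-precipitated, denatured in 0.5 N NaOH-10 mM EDTA. Run on 0.8% alkaline agarose gel at 4 °C, 18 V for 22 h. Ethidium bromide stain; cross-linked double-stranded DNA scored against single-stranded DNA.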

[14] = test system: U-87MG ATCC; settings: Homo sapiens, 80 mg/kg

Compound | Ratio IC50 [1] | pIC50 [2] | pIC50 [3] | pIC50 [4] | pIC50 [5] | Ratio IC50 [6] | pIC50 [7] | pIC50 [8] | pIC50 [9] | pIC50 [10] | pIC50 [11] | pIC50 [12] | Activity [13] | inhibition [14]
CN(C)CCCNC(=O)c1ccc(NC(=O)Nc2ccc(N(CCCl)CCCl)cc2)cc1.Cl | 77.5 | 4.48 | 4.79 | 5.34 | 5.01 | 124.8 | 5.28 | 6.59 | 4.69 | 5.29 | 5.95 | 4.90 |  | 
Cl.O=C(Nc1ccc(C(=O)N2CCC(N3CCCCC3)CC2)cc1)Nc1ccc(N(CCCl)CCCl)cc1 | 91.4 | 4.49 | 4.80 | 6.19 | 5.07 | 143.7 | 5.72 | 6.66 | 4.69 | 5.81 | 5.44 | 5.02 |  | 
Cl.O=C(Nc1ccc(N(CCCl)CCCl)cc1)Nc1cccc(C(=O)NCCN2CCCC2)c1 | 73.7 | 4.44 |  | 6.33 |  | 106.9 |  | 6.47 | 4.60 |  | 5.66 |  |  | 
CN(C)CCCOc1ccc(NC(=O)Nc2ccc(N(CCCl)CCCl)cc2)cc1.Cl | 11.8 | 5.90 | 5.15 | 6.54 | 5.29 | 10.9 | 6.03 | 6.92 | 5.87 | 5.88 | 6.59 | 5.01 | Active | 
CC(=O)O[C@H]1C(=O)[C@@]2(C)[C@H]([C@H](OC(=O)c3ccccc3)[C@]3(O)C[C@H](OC(=O)[C@H](O)[C@@H](NC(=O)c4ccccc4)c4ccccc4)C(C)=C1C3(C)C)[C@]1(OC(C)=O)CO[C@@H]1C[C@@H]2O [PACLITAXEL] | 330 |  |  |  |  | 980 |  | 8.52 |  |  |  |  |  | 
CN(C)CCNC(=O)c1ccc(NC(=O)Nc2ccc(N(CCCl)CCCl)cc2)cc1.Cl | 21.1 | 5.17 |  | 6.41 |  | 29.6 |  | 6.64 | 5.32 |  | 5.96 |  |  | 
O=P1(N(CCCl)CCCl)NCCCO1 (stereo unspecified) |  |  |  |  |  |  |  |  |  |  |  |  |  | Active
Cl.O=C(Nc1ccc(C(=O)NCCN2CCCC2)cc1)Nc1ccc(N(CCCl)CCCl)cc1 | 71.8 | 4.51 |  | 6.44 |  | 112.5 |  | 6.57 | 4.71 |  | 5.63 |  |  | 
Cl.O=C(Nc1ccc(N(CCCl)CCCl)cc1)Nc1cccc(C(=O)NCCN2CCCCC2)c1 | 17 | 4.98 | 5.06 | 6.51 | 5.33 | 43.7 | 5.77 | 6.57 | 5.34 | 5.93 | 6.14 | 5.21 | Active | 
Cl.O=C(Nc1ccc(OCCN2CCCC2)cc1)Nc1ccc(N(CCCl)CCCl)cc1 | 11.5 | 5.69 | 5.52 | 6.15 | 5.23 | 15 | 5.75 | 6.85 | 5.80 | 5.74 | 6.31 | 5.65 |  | 
Cl.O=C(Nc1ccc(C(=O)NCCN2CCCCC2)cc1)Nc1ccc(N(CCCl)CCCl)cc1 | 41.8 | 4.61 |  | 6.04 |  | 67.8 |  | 6.44 | 4.82 |  | 5.36 |  |  | 
Cl.O=C(Nc1ccc(N(CCCl)CCCl)cc1)Nc1cccc(C(=O)NCCN2CCOCC2)c1 | 14.1 | 4.79 |  | 5.92 |  | 28.1 |  | 6.24 | 5.09 |  | 5.84 |  |  | 
